Values after ≈ are worked out from the molar mass of the structure shown. Active and inactive are the calls of the source. No cut-off for these calls is given here.
Experiments:
[1] = Drug metabolism in dog hepatocytes assessed as glucuronidation; assay type: ADME, cell-based, Canis lupus familiaris, Hepatocyte
[2] = Volume of distribution in type 2 diabetes patient; assay type: ADME; details: human, in vivo
[3] = target: T1, Free fatty acid receptor 1 (Homo sapiens, UniProt O14842); test: Agonist activity at human GPR40 receptor expressed in HEK293 cells assessed as increase in intracellular calcium flux after 2.5 hrs measured over 3 mins by calcium 4 dye-based FLIPR assay relative to linoleic acid; assay type: functional, cell-based; design: Activity: concentration or dose not given beside the values
Procedure, shortened: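 Human GPR40 calcium flux was read on FLIPR. Percent stimulation is expressed against the response to 100 uM linoleic acid.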

[4] = Drug metabolism in dog hepatocytes assessed as O-dealkylation; assay type: ADME, cell-based, Canis lupus familiaris, Hepatocyte
[5] = Clearance in type 2 diabetes patient; assay type: ADME; details: human, in vivo
[6] = Drug metabolism in mouse hepatocytes assessed as oxidation; assay type: ADME, cell-based, Hepatocyte
[7] = Drug metabolism in rat hepatocytes assessed as glucuronidation; assay type: ADME, cell-based, Hepatocyte
Rattus norvegicus [8] = test: Antidiabetic activity in po dosed Zucker fa/fa rat assessed as reduction in blood glucose AUC administered daily for 21 days followed by OGTT at 1 hr after compound dosing and measured 60 mins post glucose challenge by oral glucose tolerance test; assay type: functional
[9] = Intrinsic clearance in human microsomes; assay type: ADME, Microsome
[10] = Drug metabolism in mouse hepatocytes assessed as glucuronidation; assay type: ADME, cell-based, Hepatocyte
[11] = Drug metabolism in mouse hepatocytes assessed as O-dealkylation; assay type: ADME, cell-based, Hepatocyte
[12] = Drug metabolism in rat hepatocytes assessed as O-dealkylation; assay type: ADME, cell-based, Hepatocyte
[13] = Drug metabolism in dog hepatocytes assessed as oxidation; assay type: ADME, cell-based, Canis lupus familiaris, Hepatocyte
Rattus norvegicus [14] = test: Antidiabetic activity in Zucker fa/fa rat assessed as reduction in blood glucose AUC at 1 mg/kg, po administered for 1 day followed by OGTT at 1 hr after compound dosing and measured 60 mins post glucose challenge by oral glucose tolerance test; assay type: functional, organism-based
[15] = Metabolic stability in dog microsomes assessed as compound metabolized after 30 mins; assay type: ADME, Canis lupus familiaris, Microsome; details: read-out: Drug metabolism
Procedure, shortened: (§1)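 Compound incubated 30 min with liver microsomes from mouse, rat, dog or human. Percent of compound metabolized recorded, as mean (SEM, n).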

[16] = Dissociation constant, pKa of the compound; assay type: physicochemical
[17] = Metabolic stability in rat microsomes assessed as compound metabolized after 30 mins; assay type: ADME, Microsome; details: read-out: Drug metabolism; procedure, shortened: as §1
[18] = Drug metabolism in rat hepatocytes assessed as oxidation; assay type: ADME, cell-based, Hepatocyte
[19] = Aqueous solubility of the compound at pH 7.4; assay type: physicochemical
Procedure, shortened: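 Solubility was measured by DMSO/aqueous precipitation at pH 7.4 and reported as the last soluble concentration.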

3T3-L1 = test: Induction of adipogenesis in mouse 3T3L1 cells; assay type: functional, cell-based
Procedure, shortened: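 Adipogenesis was assessed in 3T3-L1 cells.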

[20] = target: Free fatty acid receptor 1 (Rattus norvegicus, UniProt Q8K3T4); test: Agonist activity at rat PK-tagged GPR40 expressed in human U2OS cells assessed as EA-tagged beta-arrestin recruitment after 90 mins in presence of 1 % heat inactivated FBS by beta-galactosidase reporter gene assay; assay type: cell-based
Procedure, shortened: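 β-Arrestin recruitment used rat GPR40 in the presence of 1% FBS. EC50 and % maximal stimulation are reported with SEM and n.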

[21] = target: T1, Free fatty acid receptor 1; test: Agonist activity at human GPR40 receptor expressed in HEK293 cells assessed as increase in intracellular calcium flux after 2.5 hrs measured over 3 mins in presence of 0.1% serum albumin by calcium 4 dye-based FLIPR assay; assay type: functional, cell-based
[22] = target: T1, Free fatty acid receptor 1; test: Agonist activity at human PK-tagged GPR40 expressed in HEK293 cells assessed as EA-tagged beta-arrestin recruitment after 90 mins in presence of 1 % heat inactivated FBS by beta-galactosidase reporter gene assay relative to untreated control; assay type: cell-based
[23] = target: T2, Peroxisome proliferator-activated receptor gamma (Homo sapiens) (UniProt P37231); test: Displacement of [3H]-agonist from human PPARgamma expressed in baculovirus infecetd Sf9 cells system up to 30 uM after 10 hrs in presence of DR2 by scintillation proximity assay
T2 sequence (whole entry): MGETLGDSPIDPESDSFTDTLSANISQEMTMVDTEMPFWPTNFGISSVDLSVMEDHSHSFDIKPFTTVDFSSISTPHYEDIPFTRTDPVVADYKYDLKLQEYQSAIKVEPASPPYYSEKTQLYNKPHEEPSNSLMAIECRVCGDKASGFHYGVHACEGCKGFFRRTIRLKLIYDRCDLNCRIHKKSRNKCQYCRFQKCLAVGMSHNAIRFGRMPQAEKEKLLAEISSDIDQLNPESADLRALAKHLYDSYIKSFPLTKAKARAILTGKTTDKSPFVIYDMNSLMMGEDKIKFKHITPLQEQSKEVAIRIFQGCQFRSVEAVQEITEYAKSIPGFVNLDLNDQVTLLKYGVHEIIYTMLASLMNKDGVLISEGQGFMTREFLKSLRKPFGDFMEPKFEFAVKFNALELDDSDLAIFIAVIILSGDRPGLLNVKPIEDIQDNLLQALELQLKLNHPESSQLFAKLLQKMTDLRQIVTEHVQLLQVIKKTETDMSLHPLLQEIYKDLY
Procedure, shortened: (§2)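 PPAR alpha, delta and gamma binding and functional activity were each tested at concentrations up to 30 µM.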

[24] = target: T1, Free fatty acid receptor 1; test: Competitive displacement of [3H]-TAK-875 from full length human recombinant GPR40 expressed in HEK293 cell membranes after 2 hrs by scintillation counting
Procedure, shortened: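 Binding was measured as competitive inhibition of [3H]-TAK875 (fasiglifam) binding to membranes from cells overexpressing recombinant human GPR40. Ki is reported with SEM and n.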

[25] = target: T2, Peroxisome proliferator-activated receptor gamma (Homo sapiens); test: Agonist activity at […] human PPARgamma expressed in African green monkey CV1 cells up to 30 uM after 24 hrs by luciferase reporter gene assay; assay type: cell-based; procedure, shortened: as §2
[26] = target: T3, Peroxisome proliferator-activated receptor delta (Homo sapiens) (UniProt Q03181); test: Agonist activity at GAL4-fused human PPARdelta expressed in African green monkey CV1 cells up to 30 uM after 24 hrs by luciferase reporter gene assay; assay type: cell-based; procedure, shortened: as §2
T3 sequence (whole entry): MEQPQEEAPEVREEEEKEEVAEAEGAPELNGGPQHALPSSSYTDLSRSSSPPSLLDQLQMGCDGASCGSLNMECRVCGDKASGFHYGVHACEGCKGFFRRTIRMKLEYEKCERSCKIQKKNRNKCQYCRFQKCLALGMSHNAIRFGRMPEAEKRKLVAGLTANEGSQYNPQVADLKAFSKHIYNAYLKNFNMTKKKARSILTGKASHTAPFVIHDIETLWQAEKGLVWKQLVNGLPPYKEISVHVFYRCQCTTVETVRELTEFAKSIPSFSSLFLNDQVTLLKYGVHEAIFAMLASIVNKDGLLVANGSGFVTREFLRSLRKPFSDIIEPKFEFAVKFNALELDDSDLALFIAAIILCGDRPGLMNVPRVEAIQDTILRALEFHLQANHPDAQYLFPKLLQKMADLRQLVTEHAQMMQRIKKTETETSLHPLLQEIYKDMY

[27] = target: T1, Free fatty acid receptor 1; test: Agonist activity at human PK-tagged GPR40 expressed in HEK293 cells assessed as EA-tagged beta-arrestin recruitment after 90 mins in presence of 1 % heat inactivated FBS by beta-galactosidase reporter gene assay; assay type: cell-based
[28] = target: T3, Peroxisome proliferator-activated receptor delta (Homo sapiens); test: Displacement of [3H]-agonist from human PPARdelta expressed in baculovirus infecetd Sf9 cells system up to 30 uM after 10 hrs in presence of DR2 by scintillation proximity assay; procedure, shortened: as §2
[29] = target: T4, Peroxisome proliferator-activated receptor alpha (Homo sapiens) (UniProt Q07869); test: Agonist activity at GAL4-fused human PPARalpha expressed in African green monkey CV1 cells up to 30 uM after 24 hrs by luciferase reporter gene assay; assay type: cell-based; procedure, shortened: as §2
T4 sequence (whole entry): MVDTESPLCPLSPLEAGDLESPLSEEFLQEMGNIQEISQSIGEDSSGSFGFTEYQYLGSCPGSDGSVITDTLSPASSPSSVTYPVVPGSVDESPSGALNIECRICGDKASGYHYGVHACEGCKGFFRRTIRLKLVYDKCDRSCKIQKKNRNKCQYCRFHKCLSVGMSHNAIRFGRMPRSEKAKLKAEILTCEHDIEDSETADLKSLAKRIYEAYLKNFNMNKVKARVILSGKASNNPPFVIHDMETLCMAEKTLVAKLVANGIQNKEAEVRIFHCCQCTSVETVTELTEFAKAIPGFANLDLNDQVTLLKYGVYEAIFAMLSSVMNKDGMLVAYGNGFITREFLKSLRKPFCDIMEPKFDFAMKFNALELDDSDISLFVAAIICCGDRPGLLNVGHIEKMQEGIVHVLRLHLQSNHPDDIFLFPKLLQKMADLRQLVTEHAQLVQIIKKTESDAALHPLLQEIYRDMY

[30] = Protein binding in plasma (unknown origin) by equilibrium dialysis assay; assay type: ADME, cell-free; details: read-out: PPB
[31] = target: T1, Free fatty acid receptor 1; test: Agonist activity at human GPR40 receptor expressed in HEK293 cells assessed as increase in intracellular calcium flux after 2.5 hrs measured over 3 mins by calcium 4 dye-based FLIPR assay; assay type: functional, cell-based
Procedure, shortened: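 Calcium flux was read by FLIPR in cells carrying recombinant human GPR40. Percent stimulation is relative to the response to 100 µM linoleic acid. EC50 is reported with SEM and n.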

[32] = target: Free fatty acid receptor 1 (Rattus norvegicus) (UniProt Q8K3T4); test: Agonist activity at rat PK-tagged GPR40 expressed in human U2OS cells assessed as EA-tagged beta-arrestin recruitment after 90 mins in presence of 1 % heat inactivated FBS by beta-galactosidase reporter gene assay relative to untreated control; assay type: cell-based
[33] = target: T4, Peroxisome proliferator-activated receptor alpha (Homo sapiens); test: Displacement of [3H]-agonist from human PPARalpha expressed in baculovirus infecetd Sf9 cells system up to 30 uM after 10 hrs in presence of DR2 by scintillation proximity assay; procedure, shortened: as §2

Free fatty acid receptor 1 (Rattus norvegicus), sequence (Q8K3T4 whole entry): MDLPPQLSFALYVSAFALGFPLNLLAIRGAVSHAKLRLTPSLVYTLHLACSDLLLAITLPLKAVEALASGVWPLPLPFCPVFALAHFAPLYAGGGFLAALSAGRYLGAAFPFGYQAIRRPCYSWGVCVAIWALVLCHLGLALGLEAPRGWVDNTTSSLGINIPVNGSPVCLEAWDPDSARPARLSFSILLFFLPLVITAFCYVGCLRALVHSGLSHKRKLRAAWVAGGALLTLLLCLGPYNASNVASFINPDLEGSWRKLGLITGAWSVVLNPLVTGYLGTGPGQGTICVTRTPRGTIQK
Free fatty acid receptor 1 (Rattus norvegicus, UniProt Q8K3T4), sequence (Q8K3T4 whole entry): as above
T1 sequence (O14842 whole entry): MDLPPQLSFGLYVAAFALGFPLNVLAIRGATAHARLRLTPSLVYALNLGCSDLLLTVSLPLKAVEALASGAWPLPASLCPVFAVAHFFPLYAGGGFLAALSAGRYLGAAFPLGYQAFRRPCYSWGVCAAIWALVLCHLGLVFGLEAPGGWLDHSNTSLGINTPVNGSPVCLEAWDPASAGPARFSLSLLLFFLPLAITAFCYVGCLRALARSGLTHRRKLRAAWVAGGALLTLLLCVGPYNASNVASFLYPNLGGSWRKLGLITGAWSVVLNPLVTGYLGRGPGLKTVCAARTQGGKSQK

EC50 [20]	Activity [3]	Activity [21]	%max [22]	Activity [23]	Ki [24]	Activity [25]	Activity [26]	EC50 [27]	Activity [28]	Activity [29]	fraction unbound [30]	EC50 [31]	%max [32]	Activity [33]	SMILES	Activity (3T3-L1)	also measured
–	–	–	–	–	–	–	–	–	–	–	–	–	–	–	CC#C[C@@H](CC(=O)O)c1ccc(OCc2ccc(CN3CCC4(C=Cc5ccccc54)CC3)cc2)cc1 [LY2881835]	–	Drug metabolism [1]: Metabolite_Detected; Vd [2]: 111 L; %max [3]: 62%; Drug metabolism [4]: Metabolite_Detected; clearance [5]: 183 mL/min; Drug metabolism [6]: Metabolite_Detected; Drug metabolism [7]: Metabolite_Detected; ED90 (Rattus norvegicus [8]): 1 mg/kg; K [9]: 0.033 h⁻¹; Drug metabolism [10]: Metabolite_Detected; Drug metabolism [11]: Metabolite_Detected; Drug metabolism [12]: Metabolite_Detected; Drug metabolism [13]: Metabolite_Detected; Activity (Rattus norvegicus [14]): Active; metabolised at 0.5 h [15]: 65%; pKa [16]: 4.1 to 8.1; metabolised at 0.5 h [17]: 64%; Drug metabolism [18]: Metabolite_Detected; solubility [19]: 61 to 80 µM (≈ 30 to 39.3 µg/mL)
98 nM	64%	Active	127%	inactive	60 nM	inactive	inactive	166 nM	inactive	inactive	< 0.01	1 nM	142%	inactive	CC#C[C@@H](CC(=O)O)c1ccc(OCc2ccc3nc(-c4ccc(OC(F)F)cc4)nn3c2)cc1	inactive	–
216 nM	65%	Active	124%	inactive	35 nM	inactive	inactive	443 nM	inactive	inactive	< 0.01	9 nM	125%	inactive	CC#C[C@@H](CC(=O)O)c1ccc(OCc2ccc3nc(-c4ccc(C#N)cc4)nn3c2)cc1	inactive	–
95 nM	71%	Active	114%	inactive	63 nM	inactive	inactive	1490 nM	inactive	inactive	< 0.01	117 nM	140%	inactive	CC#C[C@@H](CC(=O)O)c1ccc(OCc2ccc3nc(-c4c(C)cc(OCCCS(C)(=O)=O)cc4C)nn3c2)cc1	inactive	–
562 nM	74%	Active	121%	inactive	102 nM	inactive	inactive	681 nM	inactive	inactive	< 0.01	16 nM	133%	inactive	CC#C[C@@H](CC(=O)O)c1ccc(OCc2ccc3nc(-c4ccc(OCCOC)cc4)nn3c2)cc1	inactive	–
30 nM	65%	Active	154%	inactive	32 nM	inactive	inactive	67 nM	inactive	inactive	< 0.01	2 nM	123%	inactive	CC#C[C@@H](CC(=O)O)c1ccc(OCc2ccc3nc(-c4ccc(C(C)C)cc4)nn3c2)cc1	inactive	–
68 nM	89%	Active	132%	inactive	37 nM	inactive	inactive	301 nM	inactive	inactive	< 0.01	72 nM	121%	inactive	CC#C[C@@H](CC(=O)O)c1ccc(OCc2ccc3nc(-c4ccc(OCCC(C)(C)O)cc4)nn3c2)cc1	inactive	–

Source: ChEMBL document CHEMBL4024777, “Discovery of LY3104607: A Potent and Selective G Protein-Coupled Receptor 40 (GPR40) Agonist with Optimized Pharmacokinetic Properties to Support Once Daily Oral Treatment in Patients with Type 2 Diabetes Mellitus” (J Med Chem, 2018)
